# From PubChem BioAssay
# Hits are enriched below; roughly 1.4% of the tested compounds scored in any of these assays.
# NR2E3 ag-1 = inhibitors of NR2E3-RetCOR corepressor binding, primary screen, NR2E3 agonist project, biochemical, TR-FRET, GST-NR2E3, biotin-RetCOR. actives 0.12% (n = 320,000). inhibition of corepressor binding, % at 4.78 µM. 1536-well;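 active = percent inhibition above the cutoff of mean plus 3 SD of all tested compounds, set per screening campaign, cut at about 20% in these data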;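 also: 0% = DMSO wells and 100% = biotin wells as full block of FRET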
# Target sequence (Q9Y5X4 whole entry, looked up): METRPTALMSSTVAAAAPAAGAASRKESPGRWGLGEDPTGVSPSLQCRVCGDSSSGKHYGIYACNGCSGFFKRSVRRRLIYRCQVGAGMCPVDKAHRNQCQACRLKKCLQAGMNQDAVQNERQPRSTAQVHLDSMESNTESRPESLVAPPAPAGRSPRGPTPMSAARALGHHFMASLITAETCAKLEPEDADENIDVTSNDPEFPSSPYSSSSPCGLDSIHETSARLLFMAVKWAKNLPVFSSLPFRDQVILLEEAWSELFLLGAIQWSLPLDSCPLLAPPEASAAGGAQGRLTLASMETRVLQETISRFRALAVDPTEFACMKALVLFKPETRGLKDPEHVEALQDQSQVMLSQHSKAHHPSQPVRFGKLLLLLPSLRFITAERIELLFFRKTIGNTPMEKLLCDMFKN
#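 Material: NR2E3–RetCOR corepressor complex / Amount: 1.35 nM GST-NR2E3 / Medium: Tris pH 7.5 / Compound: single nominal compound dose of 4.8 µM / Incubation: 5 h at 4 °C / Technique: TR-FRET, Eu(K)-anti-GST donor, streptavidin-D2 acceptor, ex 340, em 617/671 nm / Read-out basis: percent loss of FRET ratio relative to control wells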
# NR2E3 ag-2 = NR2E3 agonists in two-hybrid cells, primary screen, cell-based, luminescence, CHO-S, Gal4-NCOR/VP16-NR2E3 | Photoreceptor-specific nuclear receptor (Homo sapiens), Q9Y5X4 | luciferase | inhibition of corepressor binding, % at 3.98 µM | actives 0.35% (n = 360,000) | AID 602229, 2012;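 active = inhibition above the mean of all tested compounds plus 3 SD, cut at about 70% in these data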;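 also: 0% = DMSO with NR2E3 transfected cells and 100% = cells lacking NR2E3 construct; higher means lower luciferase signal from less NR2E3 corepressor binding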
# Rev-erbA mod = modulators of Rev-erb alpha DNA binding, primary screen, biochemical, FITC-DNA, fluorescence polarization, uHTS. Nuclear receptor subfamily 1 group D member 1 (Homo sapiens), P20393. AID 1259318, 2017. activity, % at 10 µM. actives 0.79% (n = 370,000). Rev-erbα–FITC-DNA binding, 90 min;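 active = activity above about 14%, limit read from the data; passing the limit was not always enough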;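 also: 0% = DMSO wells with 35 nM protein and 100% = DMSO wells with 750 nM protein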
# PG9 Ab binder = binders of HIV-1 gp120 antibody PG9, primary screen, biochemical, TR-FRET; HIV-1 gp120 / PG9 antibody interaction; TR-FRET gp120-PG9 antibody binding; inhibition, % at 6.7 µM; actives 0.43% (n = 360,000); AID 624416, 2012; in the data active = inhibition above about 8.5%
# Rev-erbA confirm = modulators of Rev-erb alpha DNA binding, confirmation, biochemical, FITC-DNA, fluorescence polarization, single point. 90 min. activation, % at 25 µM. AID 1259319, 2017. actives 61% (n = 3,000). shares compounds with Rev-erbA mod;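 active = activation at or above a set limit, or at least 3 SD above the negative control mean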;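 also: 0% = 35 nM protein with DMSO and 100% = 750 nM protein high control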
# RORg counter = modulation of RORgamma DNA binding, dose response, counter-screen for Rev-erb alpha modulator project, biochemical, fluorescence polarization, FITC-DNA; IC50, µM; actives 8% (n = 910); shares compounds with Rev-erbA mod; purified RORgamma protein-FITC-DNA binding;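 active = Compounds whose fitted half-maximal concentration for disrupting protein-DNA binding is below 10 micromolar; the record names Rev-erb in its text, so the target is in doubt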
# Starred values were filed as active, the others as inactive; i = inactive; . = not tested or not shown.
SMILES,NR2E3 ag-1,NR2E3 ag-2,Rev-erbA mod,PG9 Ab binder,Rev-erbA confirm,others
CCOC(=O)c1cc2sc(C)cc2n1CC(=O)N1CCc2ccccc21,-2,-14,22*,-1,24*,
CC(=O)c1cnc2cc(-c3cccc(Br)c3)nn2c1C,2,-59,24*,-1,6,
CC1CCN(S(=O)(=O)c2ccc3nc(N4CCN(c5ccccc5)CC4)ccc3c2)CC1,7,.,92*,1,57*,RORg counter=>40
COc1ccc(-c2nn(-c3ccccc3)cc2/C=N/N=C(N)N)cc1OC,-1,0,-3,-1,.,
N#Cc1c(-c2ccccc2)cc(C2CC2)nc1SCC(=O)c1cccs1,.,-12,19*,0,30*,
CCOC(=O)[C@@]12CN(C(=O)OC(C)(C)C)CC=C1N(Cc1ccc(OC)cc1)C(=O)[C@H]2CC(=O)N1CCN(C(=O)C2CC2)CC1,.,.,1,.,.,
Cn1c(SCC(=O)Nc2cccc(Br)c2)nnc1-c1cc2ccccc2o1,-323,-3,42*,-9,60*,
COc1ccc(NC(C)=O)cc1NC(=O)CSc1nnc(-c2ccncc2)n1C,3,1,0,0,.,
O=C(CSc1nnc2scc(-c3ccccc3)n12)Nc1nsc(-c2ccc(Cl)cc2)n1,5,3,31*,0,17,
CSc1cc(-c2ccc(Cl)cc2)[nH]c(=O)c1C#N,2,-5,82*,2,12,
Oc1ccc2ccccc2c1N=Nc1ccccn1,-2,-18,5,-6,.,
CCOC(=O)c1sc(=NC(=O)c2cc(OC)c(OC)c(OC)c2)n(C)c1C,-1,10,30*,28*,-4,
Cc1ccc(OCc2cc(C(=O)N3CCCCCCC3)no2)cc1C,4,-65,6,-1,.,
O=C(c1ccccc1)c1nn(-c2cccc(Cl)c2)c2nc(-c3ccccc3)cc(=O)n12,-2,-3,24*,0,14,
CC(=O)NC(=S)Nc1ccc(NC(=S)NC(=O)/C=C/c2ccco2)cc1,-2,11,-4,-1,.,
Cn1c(SCC(=O)NCC2CCCO2)ncc(C(=O)Nc2ccc(Cl)cc2)c1=O (stereo unspecified),1,-35,24*,-3,2,
COC(=O)c1sc(NC(=S)NC(=O)c2ccccc2)nc1C,-5,-19,23,-1,.,
CCN1Cc2nnn(Cc3ccccc3)c2-c2ccccc2S1(=O)=O,.,.,9,.,.,
CN(C)c1ccc(NC(=S)OC2CCC23CCC(c2ccccc2)CC3)cc1 (stereo unspecified),.,.,-1,.,.,
Cc1ccc(S(=O)(=O)N2C(N)=C(C(=O)NCc3ccc(Br)cc3)C(c3ccc(Cl)cc3)C2C(=O)c2ccccc2)cc1 (stereo unspecified),.,.,0,.,.,
O=C(O)c1cc2nc(-c3cccs3)cc(C(F)(F)F)n2n1,0,5,-20,-1,.,
COc1cccc(C(=O)Nc2ccc(C(=O)NCC3COc4ccccc4O3)cc2)c1 (stereo unspecified),.,.,-3,.,.,
CCOC(=O)c1nn(-c2ccccc2)c(=O)cc1SC(C)C,1,-4,-1,1,.,
CC(=O)Nc1ccc(-c2ccnc(-c3ccc(NC(C)=O)cc3)n2)cc1,0,3,20*,8,4,
Cc1ccc(C(=O)Nc2cccc(-c3cnc4ccccc4n3)c2)cc1,5,-29,-2,0,.,
SMILES,NR2E3 ag-1,NR2E3 ag-2,Rev-erbA mod,PG9 Ab binder,Rev-erbA confirm,others
O=c1c(Cl)c(N2CCN(S(=O)(=O)c3ccc(F)cc3)CC2)cnn1-c1cccc(Cl)c1,1,-21,28*,0,28*,
O=c1cc(CSc2ccc(Cl)cc2)nc(-c2ccccc2)[nH]1,-3,-3,-2,-2,.,
CCOc1ccc(NC(=O)Cn2cc(C(C)=O)c3ccccc32)cc1,0,-9,29*,-2,13,
CCCCOC(=O)c1cc(C)nc2ccc(Br)cc12,5,6,44*,7,33*,RORg counter=>40
Cc1nonc1NC(=O)CSc1nc(C23CC4CC(CC(C4)C2)C3)nc2ccccc12,0,-13,30*,0,22*,
Cc1ccc2nc(N3C(=O)C(O)=C(C(=O)c4cc5ccccc5o4)C3c3cccs3)sc2c1 (stereo unspecified),7,-124,.,.,.,
CCCCNC(=O)O[C@H]1CC[C@@]23CCCN2C(=O)CCC[C@H]3[C@H]1CCC,.,.,-1,.,.,
O=C(Nc1cccc(-c2nc3ccccc3s2)c1)c1ccc2c(c1)OCO2,4,-110,45*,-1,12,
Nc1[nH]c(C(=O)c2ccccc2)c(-c2ccc(Cl)cc2)c1C(=O)NCCC1=CCCCC1,.,.,-8,.,.,
O=c1[nH]c2cc([N+](=O)[O-])ccc2c2ccccc12,.,3,-3,-3,.,
Cc1c(C2N3CC4(C)CN2CC(C)(C3)C4=O)c2ccccc2n1C (stereo unspecified),3,-3,42*,0,69*,RORg counter=>40
CCCCOc1ccc(C(=O)n2ccc3ccc(-c4ccc5ccn(Cc6ccc(OC)cc6)c5c4)cc32)cc1,.,.,35*,.,6,
COC(=O)c1cc2c(c3c4cc(F)ccc4n(S(=O)(=O)c4cccc(C)c4)c13)C(=O)N(Cc1ccc(N(C)C)cc1)C2,.,.,27*,-1,1,
COc1cccc(-c2nnc(SCc3cc(C)ccc3C)n2Cc2ccco2)c1,.,.,0,.,.,
COc1ccc(C(C)(C)C)cc1NC(=O)C1=CC=CN2CCS(=O)(=O)N=C12,.,6,24*,1,30*,RORg counter=i
O=c1c(Cl)c(Nc2cccc(Cl)c2)cnn1-c1nc2ccccc2s1,10,-54,19*,-2,10,
COc1cc(S(=O)(=O)n2cnc(C)c2)ccc1Br,4,10,-2,-1,.,
O=c1c2ccccc2c(C=NCc2ccccn2)c(O)n1-c1ccccc1,2,-8,69*,1,20*,
CCOC(=O)N1CCN(S(=O)(=O)c2ccc(C(=O)Nc3nc4ccc(F)cc4s3)cc2)CC1,-1,-10,.,0,.,
COC(=O)C1CN(C2CCCC2)CCS(=O)(=O)N1Cc1ccc(C)cc1 (stereo unspecified),.,.,3,.,.,
CN1/C(=C/C(=S)NC(=O)C2(C)CC2(Cl)Cl)C(C)(C)c2ccccc21 (stereo unspecified),-3,0,23*,0,-2,
NC[C@@H]1O[C@H](O[C@@H]2[C@@H](CO)OC(O[C@@H]3[C@@H](O)[C@H](N)C[C@H](N)[C@H]3O[C@@H]3O[C@H](CN)[C@@H](O)[C@H](O)[C@H]3N)[C@@H]2O)[C@H](N)[C@@H](O)[C@@H]1O (stereo partly specified),.,.,6,.,.,
CCOC(=O)Cn1c(=NC(=O)c2nc3ccccc3s2)sc2cc(S(N)(=O)=O)ccc21,-66,8,48*,-11,29*,
CCOc1ccc(Nc2nc3ccccc3n3nnnc23)cc1,4,-94,-3,2,.,
